Measured values: PMC8897208 (Acta Pharmaceutica Sinica. B, 2021)

Legend:
MiaPaCa-2 cells = assay: Western blot of SIRT6 substrates H3K9Ac, H3K18Ac, H3K56Ac; format: cell-based; details: MiaPaCa-2, different concentrations of JYQ-42, Western blot
Outline: (§1)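 BXPC-3 cells were grown in RPMI1640 and MiaPaCa-2 cells in DMEM, each with 10% FBS and penicillin/streptomycin, at 37 °C under 5% CO2. Both lines were STR-verified. Cells took test compound at 0, 10, 20 or 40 μmol/L for 24 or 48 h and were lysed in 1× SDS loading buffer. Proteins were separated on 12% SDS-PAGE and transferred to PVDF. Blocking used Tris-NaCl pH 7.5 with Tween-20 and 5% milk. Detection was chemiluminescent (HRP), with β-actin as loading control.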

BXPC-3 cells [1] = assay: Migration assay by wound healing; format: cell-based; details: for relative migration rate (wound healing): control ~0.60
BXPC-3 cells [2] = assay: Western blot of SIRT6 substrates H3K9Ac, H3K18Ac, H3K56Ac; format: cell-based; details: BXPC-3, indicated doses of JYQ-42 for 24 h
Outline: as §1

BXPC-3 cells [3] = assay: Q-PCR for SIRT6, IL6, IL8 and TNF-α mRNA; format: cell-based; details: BXPC-3, 10, 20, 40 μmol/L, 24 h, qPCR
HDAC8 = target: T1, HDAC8 (Homo sapiens, UniProt Q9BY41); assay: HDACs selectivity assay; format: biochemical
T1 sequence (Q9BY41 1-377): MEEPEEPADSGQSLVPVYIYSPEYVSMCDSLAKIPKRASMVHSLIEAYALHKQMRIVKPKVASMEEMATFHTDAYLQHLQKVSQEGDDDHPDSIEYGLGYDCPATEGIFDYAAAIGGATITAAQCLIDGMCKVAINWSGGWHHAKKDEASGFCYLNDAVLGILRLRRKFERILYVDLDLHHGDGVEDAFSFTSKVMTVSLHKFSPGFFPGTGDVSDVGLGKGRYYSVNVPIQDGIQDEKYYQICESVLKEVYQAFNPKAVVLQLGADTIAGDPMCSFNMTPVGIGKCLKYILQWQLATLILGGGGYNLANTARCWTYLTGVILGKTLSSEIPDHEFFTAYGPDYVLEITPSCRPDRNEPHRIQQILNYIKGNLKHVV
Outline: (§2)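 Enzyme selectivity panel was run by an outside contract lab to its standard assay protocols. IC50 values came from dose–response fitting of the data points. Each experiment was done independently at least three times.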

SIRT5 (residues 34–302) = target: T2, SIRT5 (residues 34–302) (Homo sapiens, UniProt Q9NXA8); assay: Selectivity FDL deacetylation assay; format: biochemical
T2 sequence (Q9NXA8 34-302): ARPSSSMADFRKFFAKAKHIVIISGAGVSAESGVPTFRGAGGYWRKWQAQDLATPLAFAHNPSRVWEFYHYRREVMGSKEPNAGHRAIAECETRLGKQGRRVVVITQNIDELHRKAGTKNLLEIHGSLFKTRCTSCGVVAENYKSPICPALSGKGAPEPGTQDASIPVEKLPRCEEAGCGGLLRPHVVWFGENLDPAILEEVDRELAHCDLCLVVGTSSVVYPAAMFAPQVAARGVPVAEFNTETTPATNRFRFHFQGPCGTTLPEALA

BXPC-3 cells [4] = assay: Migration assay with xCELLigence RTCA-DP; format: cell-based; details: 5, 10, 20 μmol/L, effect even at 5 μmol/L
HDAC10 = target: T3, HDAC10 (Homo sapiens, UniProt Q969S8); assay: HDACs selectivity assay; format: biochemical
T3 sequence (Q969S8 1-669): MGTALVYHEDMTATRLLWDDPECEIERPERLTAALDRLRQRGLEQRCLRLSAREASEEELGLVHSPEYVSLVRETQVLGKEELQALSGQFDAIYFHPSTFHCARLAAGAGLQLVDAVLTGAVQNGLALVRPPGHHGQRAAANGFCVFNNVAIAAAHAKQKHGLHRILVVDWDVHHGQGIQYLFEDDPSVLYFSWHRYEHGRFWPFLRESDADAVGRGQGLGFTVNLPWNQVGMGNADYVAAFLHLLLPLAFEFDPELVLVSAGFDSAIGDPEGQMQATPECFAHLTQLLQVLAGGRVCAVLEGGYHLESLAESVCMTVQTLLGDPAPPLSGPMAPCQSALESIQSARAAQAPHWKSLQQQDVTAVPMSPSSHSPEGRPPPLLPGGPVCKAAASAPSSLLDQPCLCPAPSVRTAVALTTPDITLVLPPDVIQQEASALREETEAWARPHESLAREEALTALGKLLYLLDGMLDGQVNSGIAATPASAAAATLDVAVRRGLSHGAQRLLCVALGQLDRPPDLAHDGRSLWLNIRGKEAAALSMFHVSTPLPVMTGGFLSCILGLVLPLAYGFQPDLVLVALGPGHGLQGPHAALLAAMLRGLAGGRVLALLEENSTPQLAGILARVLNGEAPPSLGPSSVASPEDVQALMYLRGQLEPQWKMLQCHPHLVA
Outline: as §2

SIRT1 = target: T4, SIRT1 (Homo sapiens, UniProt Q96EB6); assay: HDACs selectivity assay; format: biochemical
T4 sequence (Q96EB6 1-747): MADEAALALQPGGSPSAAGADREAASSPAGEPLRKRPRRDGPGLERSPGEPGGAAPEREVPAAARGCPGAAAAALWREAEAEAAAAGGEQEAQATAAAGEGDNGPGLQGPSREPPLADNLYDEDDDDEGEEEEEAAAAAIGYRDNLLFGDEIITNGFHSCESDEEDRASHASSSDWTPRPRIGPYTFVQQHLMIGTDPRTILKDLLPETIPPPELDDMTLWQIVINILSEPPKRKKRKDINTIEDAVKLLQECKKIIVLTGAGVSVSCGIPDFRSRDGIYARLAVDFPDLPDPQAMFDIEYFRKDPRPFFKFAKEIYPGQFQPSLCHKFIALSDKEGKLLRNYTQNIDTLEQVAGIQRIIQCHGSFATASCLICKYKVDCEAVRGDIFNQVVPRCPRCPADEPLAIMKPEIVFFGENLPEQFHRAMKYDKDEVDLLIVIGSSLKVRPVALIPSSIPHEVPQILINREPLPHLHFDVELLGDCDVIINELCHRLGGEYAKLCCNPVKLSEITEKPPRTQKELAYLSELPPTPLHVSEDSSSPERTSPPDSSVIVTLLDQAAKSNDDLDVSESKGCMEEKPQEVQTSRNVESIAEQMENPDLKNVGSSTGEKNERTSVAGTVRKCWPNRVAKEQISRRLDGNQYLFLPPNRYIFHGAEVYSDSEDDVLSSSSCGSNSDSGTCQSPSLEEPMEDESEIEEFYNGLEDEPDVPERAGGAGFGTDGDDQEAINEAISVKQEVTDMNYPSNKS
Outline: as §2

## Nc1nonc1-n1cc(C(=O)N/N=C/c2cc(Cl)cc(C(F)(F)F)c2)nn1 [JYQ-42]
MiaPaCa-2 cells
  levels of H3K9Ac, H3K18Ac and H3K56Ac: increased the levels of H3K9Ac, H3K18Ac and H3K56Ac in a dose-dependent manner
BXPC-3 cells [1]; BXPC-3, 10 μmol/L JYQ-42, 24 h
  relative migration rate (wound healing): ~ 0.3
BXPC-3 cells [1]; BXPC-3, 20 μmol/L JYQ-42, 24 h
  relative migration rate (wound healing): ~ 0.24
BXPC-3 cells [1]; BXPC-3, 40 μmol/L JYQ-42, 24 h
  relative migration rate (wound healing): ~ 0.10
BXPC-3 cells [1]; BXPC-3, 40 μmol/L JYQ-42 in the presence of 0.5 mmol/L ADPr
  migration with ADPr co-treatment (wound healing): no influence on the migration
BXPC-3 cells [2]
  levels of H3K9Ac, H3K18Ac and H3K56Ac: increased the levels of H3K9Ac, H3K18Ac and H3K56Ac in a dose-dependent manner
BXPC-3 cells [3]
  mRNA level of SIRT6: not significantly changed
HDAC8
  IC50: > 100 µM
SIRT5 (residues 34–302)
  IC50: > 100 µM
BXPC-3 cells [4]
  migration of pancreatic cancer cells (RTCA cell index): dramatically attenuated
HDAC10
  IC50: > 100 µM
SIRT1
  IC50: > 100 µM
